In brackets after ≈: the same amount, converted by molar mass.
Key:
[1] = Inhibition of Staphylococcus aureus topoisomerase assessed as reduction in relaxation of supercoiled pNO1 DNA measured after 30 mins by fluorescence assay
Procedure, shortened: (§1)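 Enzyme run per an earlier-reported procedure; IC50 fitted from seven inhibitor concentrations, mean of three independent measurements.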

[2] = Inhibition of Escherichia coli topoisomerase assessed as reduction in relaxation of supercoiled pNO1 DNA measured after 30 mins by fluorescence assay; procedure, shortened: as §1
DNA gyrase [3] = target: DNA gyrase (Escherichia coli, UniProt P0AES4+P0AES6); experiment: Inhibition of Escherichia coli DNA gyrase assessed as reduction in supercoiling of relaxed pNO1 DNA measured after 30 mins by fluorescence assay
DNA gyrase [4] = target: DNA gyrase (Staphylococcus aureus, UniProt P0A0K8+P20831); experiment: Inhibition of Staphylococcus aureus DNA gyrase assessed reduction in supercoiling of relaxed pNO1 DNA measured after 30 mins by fluorescence assay
Pseudomonas aeruginosa = experiment: Antibacterial activity against Pseudomonas aeruginosa ATCC 27853 assessed as inhibition of bacterial growth by CLSI protocol based broth microdilution assay; format: functional
Staphylococcus aureus [5] = experiment: Antibacterial activity against Staphylococcus aureus ATCC 29213 assessed as inhibition of bacterial growth by CLSI protocol based broth microdilution assay; format: functional
Acinetobacter baumannii = experiment: Antibacterial activity against Acinetobacter baumannii ATCC 17978 assessed as inhibition of bacterial growth by CLSI protocol based broth microdilution assay; format: functional
Klebsiella pneumoniae = experiment: Antibacterial activity against Klebsiella pneumoniae ATCC 10031 assessed as inhibition of bacterial growth by CLSI protocol based broth microdilution assay; format: functional
Staphylococcus aureus [6] = experiment: Antibacterial activity against methicillin-resistant Staphylococcus aureus ATCC 43300 assessed as inhibition of bacterial growth by CLSI protocol based broth microdilution assay; format: functional
Procedure, shortened: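 Minimum inhibitory concentration by standard serial broth microdilution following CLSI guidelines. Medium was MHBII broth (22 g/L powder: beef extract, casein acid hydrolysate, starch), with MHBII agar (14 g agar per L broth). Where noted, assayed without and with efflux pump substrate phenylalanine-arginine β-naphthylamide (PAβN).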

Escherichia coli = experiment: Antibacterial activity against Escherichia coli ATCC 25922 assessed as inhibition of bacterial growth by CLSI protocol based broth microdilution assay; format: functional
Enterococcus faecalis = experiment: Antibacterial activity against Enterococcus faecalis ATCC 29212 assessed as inhibition of bacterial growth by CLSI protocol based broth microdilution assay; format: functional

Chain of DNA gyrase (Staphylococcus aureus, UniProt P0A0K8+P20831) (P0A0K8 whole entry): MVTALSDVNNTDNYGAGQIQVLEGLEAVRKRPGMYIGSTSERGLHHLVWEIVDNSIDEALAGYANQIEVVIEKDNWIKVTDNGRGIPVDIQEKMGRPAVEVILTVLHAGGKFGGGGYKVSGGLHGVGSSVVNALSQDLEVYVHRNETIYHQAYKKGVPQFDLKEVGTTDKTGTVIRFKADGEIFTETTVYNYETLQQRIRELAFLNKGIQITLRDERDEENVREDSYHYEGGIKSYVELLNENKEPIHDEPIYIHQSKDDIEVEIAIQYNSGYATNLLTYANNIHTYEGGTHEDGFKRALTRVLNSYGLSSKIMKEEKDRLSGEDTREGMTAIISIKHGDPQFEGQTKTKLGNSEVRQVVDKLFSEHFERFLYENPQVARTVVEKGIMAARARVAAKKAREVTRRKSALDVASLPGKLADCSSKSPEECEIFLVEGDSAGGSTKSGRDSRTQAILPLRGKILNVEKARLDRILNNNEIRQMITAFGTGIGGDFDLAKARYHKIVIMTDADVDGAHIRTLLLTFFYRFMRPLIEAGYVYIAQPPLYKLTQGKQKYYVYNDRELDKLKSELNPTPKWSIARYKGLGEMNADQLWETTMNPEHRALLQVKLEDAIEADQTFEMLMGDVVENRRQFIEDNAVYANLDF
Chain of DNA gyrase (Staphylococcus aureus, UniProt P0A0K8+P20831) (P20831 whole entry): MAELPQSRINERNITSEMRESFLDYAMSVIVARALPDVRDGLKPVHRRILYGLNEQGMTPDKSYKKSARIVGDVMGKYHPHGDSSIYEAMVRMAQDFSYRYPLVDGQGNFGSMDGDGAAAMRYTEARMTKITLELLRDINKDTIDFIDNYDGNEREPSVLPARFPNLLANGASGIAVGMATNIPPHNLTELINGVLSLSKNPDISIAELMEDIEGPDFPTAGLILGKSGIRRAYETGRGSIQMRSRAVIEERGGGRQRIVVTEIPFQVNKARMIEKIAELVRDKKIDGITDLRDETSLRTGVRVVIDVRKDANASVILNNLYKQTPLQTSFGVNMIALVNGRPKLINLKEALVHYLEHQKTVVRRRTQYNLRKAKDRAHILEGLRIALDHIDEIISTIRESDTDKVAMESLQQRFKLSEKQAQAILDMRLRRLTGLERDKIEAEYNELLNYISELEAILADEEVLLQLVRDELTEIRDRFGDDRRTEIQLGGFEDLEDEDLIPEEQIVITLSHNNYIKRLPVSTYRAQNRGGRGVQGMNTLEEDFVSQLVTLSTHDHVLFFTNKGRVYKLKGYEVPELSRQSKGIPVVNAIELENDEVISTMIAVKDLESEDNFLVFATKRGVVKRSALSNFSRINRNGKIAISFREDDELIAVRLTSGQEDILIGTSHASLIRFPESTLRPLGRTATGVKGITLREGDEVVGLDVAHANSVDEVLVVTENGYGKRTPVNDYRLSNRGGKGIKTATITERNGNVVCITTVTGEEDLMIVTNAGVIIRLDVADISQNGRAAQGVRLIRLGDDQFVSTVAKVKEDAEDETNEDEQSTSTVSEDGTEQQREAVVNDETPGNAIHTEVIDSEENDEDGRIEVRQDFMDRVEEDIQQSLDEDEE

| SMILES | IC50 [1] [nM] | IC50 [2] [nM] | IC50 (DNA gyrase [3]) [nM] | IC50 (DNA gyrase [4]) [nM] | MIC (Pseudomonas aeruginosa) [µg/mL] | MIC (Staphylococcus aureus [5]) [µg/mL] | MIC (Acinetobacter baumannii) [µg/mL] | MIC (Klebsiella pneumoniae) [µg/mL] | MIC (Staphylococcus aureus [6]) [µg/mL] | MIC (Escherichia coli) [µg/mL] | MIC (Enterococcus faecalis) [µg/mL] |
| --- | --- | --- | --- | --- | --- | --- | --- | --- | --- | --- | --- |
| Cc1[nH]c(C(=O)Nc2nc3c(OCCN4CCOCC4)cc(C(=O)NCC#N)cc3s2)c(Cl)c1Cl | 520 | > 1000 | < 10 | 100 | – | – | – | – | – | – | – |
| Cc1[nH]c(C(=O)Nc2nc3c(OCCN)cc(C(=O)O)cc3s2)c(Cl)c1Cl | 160 | > 1000 | < 10 | 48 | – | – | – | – | – | – | – |
| Cc1[nH]c(C(=O)Nc2nc3ccc(C(=O)O)cc3s2)c(Cl)c1Cl | 66 | 500 | – | – | 8 (≈ 21.6 µM) | 1 (≈ 2.7 µM) | 4 (≈ 10.8 µM) | 1 (≈ 2.7 µM) | 0.125 (≈ 0.338 µM) | 4 (≈ 10.8 µM) | 0.125 (≈ 0.338 µM) |
| Cc1[nH]c(C(=O)Nc2nc3cc(O)c(C(=O)O)cc3s2)c(Cl)c1Cl | 46 | 95 | < 10 | 61 | > 64 | 16 (≈ 41.4 µM) | > 64 | 8 (≈ 20.7 µM) | 4 (≈ 10.4 µM) | > 64 | 1 (≈ 2.59 µM) |
| Cc1[nH]c(C(=O)Nc2nc3c(O)cc(C(=O)O)cc3s2)c(Cl)c1Cl | 120 | 130 | < 10 | 22 | > 64 | 16 (≈ 41.4 µM) | > 64 | 4 (≈ 10.4 µM) | 4 (≈ 10.4 µM) | > 64 | 2 (≈ 5.18 µM) |
| Cc1[nH]c(C(=O)Nc2nc3c(OCc4cccc(C(=O)O)c4)cc(C(=O)O)cc3s2)c(Cl)c1Cl | 13 | 170 | < 10 | < 10 | – | – | – | – | – | – | – |
| COc1ccc2nc(NC(=O)c3[nH]c(C)c(Cl)c3Cl)sc2c1 | > 1000 | > 1000 | > 1000 | > 1000 | – | – | – | – | – | – | – |
| CCN(C(=O)c1[nH]c(C)c(Cl)c1Cl)c1nc2ccc(C(=O)O)cc2s1 | 230 | > 1000 | < 10 | 32 | > 64 | 0.125 (≈ 0.314 µM) | 16 (≈ 40.2 µM) | 16 (≈ 40.2 µM) | 8 (≈ 20.1 µM) | 32 (≈ 80.3 µM) | 0.125 (≈ 0.314 µM) |
| Cc1[nH]c(C(=O)Nc2nc3c(OCc4ccc(C(=O)O)cc4)cc(C(=O)O)cc3s2)c(Cl)c1Cl | 12 | 260 | < 10 | < 10 | – | – | – | – | – | – | – |
| Cc1[nH]c(C(=O)Nc2nc3ccc(C(N)=O)cc3s2)c(Cl)c1Cl | 320 | 490 | – | 59 | – | – | – | – | – | – | – |
| Cc1[nH]c(C(=O)Nc2nc3c(OCc4ccccc4)cc(C#N)cc3s2)c(Cl)c1Cl | > 1000 | > 1000 | > 1000 | > 1000 | – | – | – | – | – | – | – |
| Cc1[nH]c(C(=O)Nc2nc3c(OCc4ccccc4)cc(-c4nnn[nH]4)cc3s2)c(Cl)c1Cl | 89 | – | – | 26 | > 64 | 4 (≈ 7.99 µM) | > 64 | > 64 | 4 (≈ 7.99 µM) | > 64 | 0.125 (≈ 0.25 µM) |
| Cc1[nH]c(C(=O)Nc2nc3cc(C(=O)O)ccc3s2)c(Cl)c1Cl | > 1000 | > 1000 | – | > 1000 | – | – | – | – | – | – | – |
| COc1cc(C(=O)O)cc2sc(NC(=O)c3[nH]c(C)c(Cl)c3Cl)nc12 | 390 | 160 | < 10 | 44 | 64 (≈ 160 µM) | 2 (≈ 5 µM) | 16 (≈ 40 µM) | 2 (≈ 5 µM) | 0.5 (≈ 1.25 µM) | 64 (≈ 160 µM) | 0.25 (≈ 0.625 µM) |
| Cc1[nH]c(C(=O)Nc2nc3c(F)cc(C(=O)O)cc3s2)c(Cl)c1Cl | 240 | 200 | < 10 | 17 | 64 (≈ 165 µM) | 0.5 (≈ 1.29 µM) | 8 (≈ 20.6 µM) | 4 (≈ 10.3 µM) | 0.0625 (≈ 0.161 µM) | 16 (≈ 41.2 µM) | 0.0625 (≈ 0.161 µM) |
| O=C(O)c1ccc2nc(NC(=O)c3cc(Cl)c(Cl)[nH]3)sc2c1 | > 1000 | 280 | – | 500 | – | – | – | – | – | – | – |
| Cc1[nH]c(C(=O)Nc2nc3c(OCc4ccccc4)cc(C(=O)O)cc3s2)c(Cl)c1Cl | 68 | – | – | – | 2 (≈ 4.2 µM) | 0.5 (≈ 1.05 µM) | 2 (≈ 4.2 µM) | 1 (≈ 2.1 µM) | 0.0625 (≈ 0.131 µM) | 16 (≈ 33.6 µM) | < 0.0212 |

| SMILES | IC50 [1] [nM] | IC50 [2] [nM] | IC50 (DNA gyrase [3]) [nM] | IC50 (DNA gyrase [4]) [nM] | MIC (Pseudomonas aeruginosa) [µg/mL] | MIC (Staphylococcus aureus [5]) [µg/mL] | MIC (Acinetobacter baumannii) [µg/mL] | MIC (Klebsiella pneumoniae) [µg/mL] | MIC (Staphylococcus aureus [6]) [µg/mL] | MIC (Escherichia coli) [µg/mL] | MIC (Enterococcus faecalis) [µg/mL] |
| --- | --- | --- | --- | --- | --- | --- | --- | --- | --- | --- | --- |
| Cc1[nH]c(C(=O)Nc2nc3ccc(C(=O)NCC#N)cc3s2)c(Cl)c1Cl | > 1000 | > 1000 | – | 310 | – | – | – | – | – | – | – |
| Cc1[nH]c(C(=O)Nc2nc3ccc(-c4nnn[nH]4)cc3s2)c(Cl)c1Cl | 270 | 660 | < 10 | 25 | > 64 | 16 (≈ 40.6 µM) | > 64 | 16 (≈ 40.6 µM) | 16 (≈ 40.6 µM) | > 64 | 1 (≈ 2.54 µM) |
| Cc1[nH]c(C(=O)Nc2nc3ccc(C(=O)O)cc3s2)c(Cl)c1Br | 61 | 220 | < 10 | 24 | 8 (≈ 19.3 µM) | 0.125 (≈ 0.301 µM) | 4 (≈ 9.65 µM) | 2 (≈ 4.82 µM) | 2 (≈ 4.82 µM) | > 64 | 0.0625 (≈ 0.151 µM) |
| Cc1[nH]c(C(=O)Nc2nc3c(OCc4cccc(F)c4)cc(C(=O)O)cc3s2)c(Cl)c1Cl | < 10 | – | – | < 10 | 64 (≈ 129 µM) | 0.0625 (≈ 0.126 µM) | 2 (≈ 4.05 µM) | > 64 | 0.0625 (≈ 0.126 µM) | – | 0.001 (≈ 0.00202 µM) |
| O=C(NO)c1ccc2nc(NC(=O)c3cc(Br)c(Br)[nH]3)sc2c1 | > 1000 | > 1000 | – | > 1000 | – | – | – | – | – | – | – |
| Cc1[nH]c(C(=O)Nc2nc3c(OCc4ccccc4)cc(C(N)=O)cc3s2)c(Cl)c1Cl | > 1000 | > 1000 | – | > 1000 | – | – | – | – | – | – | – |
| O=C(O)c1ccc2nc(NC(=O)c3cc(Br)c(Br)[nH]3)sc2c1 | 300 | > 1000 | – | > 1000 | – | – | – | – | – | – | – |
| Cc1[nH]c(C(=O)Nc2nc3ccc(C(=O)NCCC(=O)O)cc3s2)c(Cl)c1Cl | 40 | 210 | < 10 | 71 | > 64 | 32 (≈ 72.5 µM) | > 64 | 8 (≈ 18.1 µM) | 8 (≈ 18.1 µM) | > 64 | 2 (≈ 4.53 µM) |
| Cc1[nH]c(C(=O)Nc2nc3c(OCc4ccccc4)cc(C(=O)NCC#N)cc3s2)c(Cl)c1Cl | > 1000 | > 1000 | < 10 | 180 | > 64 | 4 (≈ 7.78 µM) | > 64 | > 64 | 4 (≈ 7.78 µM) | > 64 | 16 (≈ 31.1 µM) |
| Cc1[nH]c(C(=O)Nc2nc3ccc(C#N)cc3s2)c(Cl)c1Cl | > 1000 | > 1000 | > 1000 | > 1000 | – | – | – | – | – | – | – |
| Cc1[nH]c(C(=O)N(c2nc3ccc(C(=O)O)cc3s2)C2CC2)c(Cl)c1Cl | > 1000 | > 1000 | – | > 1000 | > 64 | 2 (≈ 4.87 µM) | > 64 | 64 (≈ 156 µM) | 2 (≈ 4.87 µM) | > 64 | 0.25 (≈ 0.609 µM) |
| Cc1[nH]c(C(=O)Nc2nc3c(OCc4cccs4)cc(C(=O)O)cc3s2)c(Cl)c1Cl | 88 | 300 | < 10 | < 10 | 4 (≈ 8.29 µM) | 0.0625 (≈ 0.13 µM) | 1 (≈ 2.07 µM) | 4 (≈ 8.29 µM) | 0.5 (≈ 1.04 µM) | 8 (≈ 16.6 µM) | 0.0163 (≈ 0.0338 µM) |
| O=C(O)c1cc(O)c2nc(NC(=O)c3cc(Br)c(Br)[nH]3)sc2c1 | 240 | 180 | – | 170 | – | – | – | – | – | – | – |
| Cc1[nH]c(C(=O)Nc2nc3c(OCCN4CCOCC4)cc(C(=O)O)cc3s2)c(Cl)c1Cl | 66 | 220 | < 10 | 17 | – | – | – | – | – | – | – |
| Cc1[nH]c(C(=O)N(c2nc3ccc(C(=O)O)cc3s2)C(C)C)c(Cl)c1Cl | > 1000 | > 1000 | – | > 1000 | – | – | – | – | – | – | – |
| Cc1[nH]c(C(=O)Nc2nc3ccc(C(=O)NO)cc3s2)c(Cl)c1Cl | > 1000 | > 1000 | – | 720 | > 64 | 64 (≈ 166 µM) | > 64 | > 64 | 32 (≈ 83.1 µM) | > 64 | 0.5 (≈ 1.3 µM) |
